Series [1] has as its target cAMP and cAMP-inhibited cGMP 3',5'-cyclic phosphodiesterase 10A (Homo sapiens, UniProt Q9Y233). Put plainly: Inhibition of PDE10A.
A short description of series [2]: Solubility of the compound at pH 7. Format: physicochemical. To be noted: buffer.
Series [3] in a line: Plasma clearance in rat. Format: ADME, organism-based.
Another series deals with Salmonella typhimurium. Description: Mutagenicity against Salmonella typhimurium up to 5000 ug/plate by Ames test. It is filed as toxicity, organism-based. The settings on record: salmonella enterica subsp. enterica serovar typhimurium. In general terms: In the Ames test, an excess of revertant colonies over the control signals mutagenicity.
For series [4], the species on record is Homo sapiens. Put plainly: Selectivity ratio of Ki for human PDE11A to Ki for human PDE10A.
The species entered for series [5] is Homo sapiens. Put plainly: Selectivity ratio of Ki for human PDE5A to Ki for human PDE10A.
The species entered for series [6] is Homo sapiens. Description: Selectivity ratio of Ki for human PDE7A to Ki for human PDE10A.
Series [7] in a line: Clearance in monkey. It is filed as ADME, organism-based, Macaca mulatta. To be noted: rhesus monkey, in vivo.
For series [8], the system named is Rattus norvegicus. Put plainly: Antipsychotic activity in rat assessed as inhibition of MK801-induced hyperlocomotion at 3 mg/kg, po. Format: functional, organism-based. Also on record: dose 3 mg/kg. The gist of the method: (§1)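 Oral dosing in rats challenged with the psychostimulant MK-801. Locomotor activity is scored against vehicle-only animals and against animals given MK-801 alone.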

In series [9] the test system is Rattus norvegicus. Put plainly: Antipsychotic activity in po dosed rat assessed as inhibition of MK801-induced hyperlocomotion. Format: functional, organism-based. The gist of the method: as §1
The test system of a further series is Canis familiaris. Description: Cardiotoxicity in dog assessed as QTc prolongation at 13,29 and 42 mg/kg, iv administered sequentially at 30 mins periods. Further details: dose 42 mg/kg, route intravenous. Format: toxicity, organism-based, Canis lupus familiaris. To be noted: in vivo, 0.5 h.
In series [10] the test system is Rattus norvegicus. Description: Toxicity in rat assessed as decrease in weight gain up to 10 mg/kg, po administered for 7 days relative to vehicle-treated control. Format: organism-based. Also on record: dose 10 mg/kg, route oral. The settings on record: in vivo, 168 h. The gist of the method:
(§2)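 Rats are dosed orally for 7 days, with olanzapine at 4 mg/kg as the comparator. Weight gain, body fat, and lean body mass are measured against vehicle, n = 12/group.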

Series [11] can be described thus: Clearance in dog. Format: ADME, organism-based, Canis lupus familiaris. To be noted: in vivo.
The species entered for series [12] is Homo sapiens. Description: Selectivity ratio of Ki for human PDE9A to Ki for human PDE10A.
The nature of series [13]: Reversible inhibition of cytochrome P450. Format: ADME.
The subject of series [14] is Rattus norvegicus. Put plainly: Antipsychotic activity in rat assessed as increase in cognitive function at 1 mg/kg, po by NOR assay. Format: functional, organism-based. Further details: dose 1 mg/kg.
Series [15] has as its system Rattus norvegicus. Put plainly: Toxicity in rat assessed as increase in prolactin level up to 50 mg/kg, po. Format: organism-based. Further details: dose 50 mg/kg, route oral. The settings on record: in vivo. Summed up: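 Circulating prolactin is measured in rats after oral administration, with haloperidol at 1.5 mg/kg as the control.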
For series [16], the species on record is Homo sapiens. Description: Selectivity ratio of Ki for human PDE2A to Ki for human PDE10A.
Series [17] concerns Rattus norvegicus. Put plainly: Toxicity in rat assessed as decrease in total body fat up to 10 mg/kg, po administered for 7 days relative to vehicle-treated control. It is filed as organism-based. Also on record: dose 10 mg/kg, route oral. The settings on record: in vivo, 168 h. The gist of the method: as §2
The species named for series [18] is Homo sapiens. Put plainly: Selectivity ratio of Ki for human PDE3A to Ki for human PDE10A.
Series [19] deals with Rattus norvegicus. Put plainly: Toxicity in rat assessed as decrease in lean body mass up to 10 mg/kg, po administered for 7 days relative to vehicle-treated control. Format: organism-based. Also on record: dose 10 mg/kg, route oral. The settings on record: in vivo, 168 h. The gist of the method: as §2
Series [20] is described as follows: Clearance in rat. Format: ADME, organism-based. To be noted: in vivo.
The species entered for series [21] is Homo sapiens. Put plainly: Selectivity ratio of Ki for human PDE6A to Ki for human PDE10A.
The species entered for series [22] is Homo sapiens. Put plainly: Selectivity ratio of Ki for human PDE1A to Ki for human PDE10A.
The species named for series [23] is Homo sapiens. Put plainly: Selectivity ratio of Ki for human PDE4A to Ki for human PDE10A.
The subject of series [24] is Rattus norvegicus. Description: Inhibition of PDE10A in rat assessed as increase in striatal cGMP level at 30 mg/kg, po after 2 hrs relative to vehicle-treated control. Format: functional. Also on record: scale not given: the % may be the effect or the level left. The gist of the method: (§3)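 Rats given the compound orally. Striatal cGMP is measured 2 h after dosing and expressed relative to vehicle-injected controls.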

A short description of series [25]: Plasma concentration in rat at 3 mg/kg, po at 2 hrs. It is filed as ADME, organism-based. Also on record: dose 3 mg/kg, route oral. Summed up:
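Plasma drug concentration is sampled 2 h after oral dosing in the rat hyperlocomotion study.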

The species entered for series [26] is Homo sapiens. Put plainly: Selectivity ratio of Ki for human PDE8A to Ki for human PDE10A.
The subject of series [27] is Rattus norvegicus. Description: Toxicity in rat assessed as induction of catalepsy up to 50 mg/kg, po. Format: organism-based. Further details: dose 50 mg/kg, route oral. To be noted: in vivo. The gist of the method:
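Catalepsy in rats is scored by fore-limb retraction (paw test) after oral administration, with haloperidol at 1.5 mg/kg as the control.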

Series [28] deals with T1, Nuclear receptor subfamily 1 group I member 2 (Homo sapiens, UniProt O75469).
T1 sequence (O75469 whole entry): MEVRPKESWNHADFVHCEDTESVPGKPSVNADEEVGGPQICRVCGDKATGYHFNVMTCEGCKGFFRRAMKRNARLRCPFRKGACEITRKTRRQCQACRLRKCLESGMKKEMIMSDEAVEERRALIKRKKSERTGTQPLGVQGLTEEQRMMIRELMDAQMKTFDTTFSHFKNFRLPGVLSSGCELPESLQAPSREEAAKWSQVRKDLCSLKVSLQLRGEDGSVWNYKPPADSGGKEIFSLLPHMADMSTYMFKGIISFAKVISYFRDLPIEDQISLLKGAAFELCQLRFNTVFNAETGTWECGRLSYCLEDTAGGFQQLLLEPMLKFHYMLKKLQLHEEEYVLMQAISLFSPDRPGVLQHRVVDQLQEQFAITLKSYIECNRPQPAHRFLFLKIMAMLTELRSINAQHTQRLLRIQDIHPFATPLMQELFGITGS
Description: Activation of PXR.

The species entered for series [29] is Rattus norvegicus. Description: Antipsychotic activity in rat by conditioned avoidance response assay. Format: functional, organism-based.
The subject of series [30] is Rattus norvegicus. Put plainly: Inhibition of PDE10A in po dosed rat assessed as increase in striatal cGMP level after 2 hrs relative to vehicle-treated control. It is filed as functional, organism-based. Summed up:
as §3

A short description of series [31]: Time-dependent inhibition of cytochrome P450. It is filed as ADME.

≈ marks a conversion by molar mass, not a printed value. Calls of active or inactive are those of the source. The rule behind the calls is not given here.

cAMP and cAMP-inhibited cGMP 3',5'-cyclic phosphodiesterase 10A, sequence (Q9Y233 whole entry): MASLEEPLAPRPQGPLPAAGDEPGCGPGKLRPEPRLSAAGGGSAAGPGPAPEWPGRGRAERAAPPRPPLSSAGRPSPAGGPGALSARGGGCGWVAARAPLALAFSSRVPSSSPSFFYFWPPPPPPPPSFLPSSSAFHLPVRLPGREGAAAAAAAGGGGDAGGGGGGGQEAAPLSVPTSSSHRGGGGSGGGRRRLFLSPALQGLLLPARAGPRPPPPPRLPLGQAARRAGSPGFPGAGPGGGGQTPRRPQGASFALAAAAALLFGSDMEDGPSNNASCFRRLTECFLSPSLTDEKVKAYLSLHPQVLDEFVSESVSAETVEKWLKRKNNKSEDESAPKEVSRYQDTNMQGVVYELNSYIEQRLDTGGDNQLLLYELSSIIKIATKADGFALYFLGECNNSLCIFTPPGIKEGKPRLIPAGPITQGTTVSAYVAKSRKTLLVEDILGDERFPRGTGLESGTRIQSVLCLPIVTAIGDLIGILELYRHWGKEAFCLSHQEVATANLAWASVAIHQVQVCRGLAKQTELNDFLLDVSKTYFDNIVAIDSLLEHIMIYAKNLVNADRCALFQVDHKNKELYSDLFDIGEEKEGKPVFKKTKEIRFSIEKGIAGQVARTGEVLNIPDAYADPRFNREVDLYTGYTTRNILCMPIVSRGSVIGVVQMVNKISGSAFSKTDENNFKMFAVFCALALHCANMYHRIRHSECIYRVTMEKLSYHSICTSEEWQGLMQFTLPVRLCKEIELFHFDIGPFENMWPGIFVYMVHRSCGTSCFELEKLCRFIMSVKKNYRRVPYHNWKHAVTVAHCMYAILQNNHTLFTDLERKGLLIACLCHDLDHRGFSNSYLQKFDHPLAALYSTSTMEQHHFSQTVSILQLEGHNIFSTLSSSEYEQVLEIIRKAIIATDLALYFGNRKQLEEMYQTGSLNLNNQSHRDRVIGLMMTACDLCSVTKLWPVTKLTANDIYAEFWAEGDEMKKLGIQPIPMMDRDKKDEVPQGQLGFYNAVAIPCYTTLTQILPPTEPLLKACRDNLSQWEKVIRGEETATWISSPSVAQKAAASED

Turning to `Cc1ccncc1NC(=O)N1CCc2nc(-c3cccnc3)nc(OC(C)C)c2C1`, in [1], the Ki – broadly, the dissociation constant of the complex between target and ligand, obtained from inhibition or displacement – was 7.9 nM. Besides, the solubility (in general, how much of the substance goes into solution per volume) in [2] is greater than 75 µM.
Consider `CCc1cccc(NC(=O)N2CCc3nc(-c4cccnc4)nc(OC4CCN(C)CC4)c3C2)c1`, for which the clearance (commonly the rate of elimination divided by the concentration) in series [3] is greater than 100 mL/min/kg. The same molecule returned a solubility in [2] greater than 75 µM.
With `COc1nc(-c2cccnc2)nc2c1CN(C(=O)Nc1ccccc1)CC2`, the affinity in [1], expressed as Ki, was 93 nM. Moreover, in series [2], the solubility is greater than 75 µM.
`Cc1ccncc1NC(=O)N1CCc2nc(-c3ccc(F)nc3)nc(OC(C)C)c2C1` returned a Ki in [1] of 3 nM.
As for `Cc1nc2c(c(N(C)CCc3ccccn3)n1)CN(C(=O)Nc1ccccc1)CC2`, the affinity in [1], expressed as Ki, was 4340 nM.
`CN(CCc1ccccn1)c1nc(-c2ccccn2)nc2c1CN(C(=O)Nc1ccccc1)CC2` had an inhibitory constant (Ki) in series [1] of 864 nM. Besides, the solubility in series [2] is greater than 75 µM.
Turning to `Cc1ccncc1NC(=O)N1CCc2nc(-c3ccc(O)nc3)nc(OC(C)C)c2C1`, in series [1], the affinity, expressed as Ki, was 63 nM.
In series [1], `CN(CCc1ccccn1)c1nc(-c2ccncc2)nc2c1CN(S(C)(=O)=O)CC2` returned an inhibitory constant (Ki) of 843 nM. In series [2], this molecule came in with a solubility greater than 75 µM.
In series [1], `Cc1ccncc1NC(=O)N1CCc2nc(-c3ccc(C(F)(F)F)nc3)nc(OC(C)C)c2C1` returned a Ki of 247 nM.
The molecule `Cc1ccc(-c2nc3c(c(OC(C)C)n2)CN(C(=O)Nc2cnccc2C)CC3)cn1` showed an inhibitory constant (Ki) in series [1] of 8 nM.
Consider `COCCOc1nc(-c2ccc(Cl)nc2)nc2c1CN(C(=O)c1ncn3ccccc13)CC2` [THPP-1], for which the Activity result in the series with Salmonella typhimurium, with Canis familiaris, with Rattus norvegicus [10], in the series on Rattus norvegicus [15], with Rattus norvegicus [17] and with Rattus norvegicus [19] was “Non-toxic” throughout. The Activity in the series with Rattus norvegicus [24] is greater than 150%; in the series on Rattus norvegicus [27], “Non-toxic”; in series [28], “Not Active”; in the series filed under Rattus norvegicus [29] it was “Dose-dependent effect”. In addition, the Ratio Ki in the series filed under Homo sapiens [4] is 300; in the series listed under Homo sapiens [5], 116; in the series listed under Homo sapiens [6] it was greater than 1000; in the series filed under Homo sapiens [12], greater than 1000; in the series filed under Homo sapiens [16], greater than 1000; in the series filed under Homo sapiens [18] it was greater than 1000. The Ratio Ki in the series filed under Homo sapiens [21] is 44; in the series filed under Homo sapiens [22] it was greater than 1000; in the series filed under Homo sapiens [23] it was greater than 1000; in the series listed under Homo sapiens [26], greater than 1000. Besides, the values for the clearance in series [7], in series [11] and in [20] were 7.7 mL/min/kg, 3.8 mL/min/kg and 6 mL/min/kg, respectively. Further, the result in the series on Rattus norvegicus [8] and in the series with Rattus norvegicus [14] was Active. Moreover, the inhibition entry in the series with Rattus norvegicus [9] and with Rattus norvegicus [30] was “Dose-dependent effect” throughout. For the same molecule, the “inhibition (INH)” value in [13] and in series [31] was “Not Active” each time. This molecule returned a solubility in [2] of 20 µM (≈ 9.3 µg/mL). In [25], this molecule showed a concentration at 2 h of 730 nM.
Turning to `Cc1ccncc1NC(=O)N1CCc2nc(-c3ccc(Cl)nc3)nc(OC(C)C)c2C1`, in series [1], the affinity, expressed as Ki, was 0.6 nM.
As for `CC(C)Oc1nc(-c2cccnc2)nc2c1CN(C(=O)Nc1ccccc1)CC2`, the Ki in series [1] turned out to be 17 nM. This molecule also registered a solubility in series [2] greater than 75 µM.
The corresponding values for `CN(CCc1ccccn1)c1nc(-c2cccc(Br)c2)nc2c1CN(C(=O)Nc1ccccc1)CC2` are 991 nM and less than 10 µM.
Molecule `CN(CCc1ccccn1)c1nc(-c2ccncc2)nc2c1CN(C(=O)Nc1ccncc1)CC2` came in with a Ki in [1] of 117 nM. This molecule gave a solubility in [2] greater than 75 µM.
In the same order, the values of `CN(CCc1ccccn1)c1nc(-c2ccncc2)nc2c1CN(C(=O)Nc1ccccc1)CC2` are 94 nM and greater than 75 µM.

Source of the values: ChEMBL document CHEMBL2203265, “Discovery of tetrahydropyridopyrimidine phosphodiesterase 10A inhibitors for the treatment of schizophrenia” (Bioorg Med Chem Lett, 2012).
